Test results from ChEMBL document CHEMBL1142555, “Cytotoxic activity of some phenanthroindolizidine N-oxide alkaloids from Cynanchum vincetoxicum” (J Nat Prod, 2000).

Experiments:
[1] = Cytotoxicity against drug-resistant human KB31 cells after 72 hrs by MTS reduction assay; type: functional, cell-based; settings: KB 3-1, 72 h, in the assay text read “drug-sensitive” for “drug-resistant”
How it was run: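 KB-3-1 cells grown as monolayers in DMEM with 10% FBS at 37 °C and 5% CO2, harvested by trypsin at 70-80% confluence and seeded at 4 × 10^3/well for 24 h. Dilutions of DMSO stock in medium were added (DMSO ≤0.25% final, also in controls), six wells per concentration, for 72 h. Viable cells were read by MTS/PMS, 50 min, A492. IC50 came from three passages.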

[2] = Resistance index, ratio of IC50 for human KBV1 cells to IC50 for human KB31 cells; type: functional
How it was run: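 Ratio of the IC50 in KB-V1 cells to the IC50 in parental KB-3-1 cells, each from a 72-h MTS/PMS proliferation assay (A492) run in parallel under the same dosing conditions (DMSO ≤0.25%, six replicates per concentration, three separate determinations).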

[3] = Cytotoxicity against multidrug-resistant human KBV1 cells after 72 hrs by MTS reduction assay; type: functional, cell-based; settings: KB-V1, 72 h
How it was run: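 KB-V1 multidrug-resistant line (P-170 glycoprotein) kept without vinblastine, using passages 5-15, in DMEM/10% FBS at 37 °C and 5% CO2. Cells were trypsinized at 60-70% confluence and seeded at 7 × 10^3/well for 24 h. Compound was added in medium (DMSO ≤0.25%), six replicates per concentration, for 72 h. Read-out was MTS/PMS, 50 min, A492. IC50 came from three separate passages.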

SMILES | IC50 [1] | Ratio [2] | IC50 [3]
COC(=O)c1ccccc1-c1c2ccc(=N)cc-2oc2cc(N)ccc12.Cl [RHODAMINE123] | 1400 nM | 500 | > 500000 nM
COc1ccc(C2=C(c3ccc(OC)c(OC)c3)C[C@H]3CCC[N+]3([O-])C2)cc1 (stereo not given in full) | 2550 nM | – | 3300 nM
COc1ccc2c3c(c4cc(OC)c(OC)cc4c2c1)[C@@H](O)[C@H]1CCC[N+]1([O-])C3 (stereo not given in full) | 100 nM | – | 160 nM
COc1ccc2c3c(c4cc(OC)c(OC)cc4c2c1)C[C@H]1CCC[N+]1([O-])C3 (stereo not given in full) | 110 nM | – | 160 nM
CC[C@]1(O)C[C@@H]2CN(CCc3c([nH]c4ccccc34)[C@@](C(=O)OC)(c3cc4c(cc3OC)N(C)[C@H]3[C@@](O)(C(=O)OC)[C@H](OC(C)=O)[C@]5(CC)C=CCN6CC[C@]43[C@@H]65)C2)C1 [VINBLASTINE] | – | 210 | –
